Reference: ChEMBL document CHEMBL2176894, “Cyanobacterial peptides as a prototype for the design of potent β-secretase inhibitors and the development of selective chemical probes for other aspartic proteases” (J Med Chem, 2012)
Values belong to the compound of their own block, whether it stands above or below them. The source made the active and inactive calls. The calls are words filed in the database; no cut-off is given here. Starred links: 1 amine or outer side, 2 acyl side, 3 side chain; linkers in the order of their positions; H or OH if unused. Non-standard residues stand in square brackets, D forms with d. Residues, ends and D or L forms follow the SMILES beside them. Ahppa(3S,4S) = O=C(C[C@H](O)[C@H](Cc1ccccc1)N[*:1])[*:2]; dNMeF = CN[C@H](Cc1ccccc1)C(=O)O; NMeQ = CN[C@@H](CCC(N)=O)C(=O)O; Lac = C[C@H](O)C(=O)O

Legend:
Cathepsin E = biological target: T1, Cathepsin E (Homo sapiens, UniProt P14091); assay: Inhibition of cathepsin E by fluorescence assay
T1 sequence (P14091 whole entry): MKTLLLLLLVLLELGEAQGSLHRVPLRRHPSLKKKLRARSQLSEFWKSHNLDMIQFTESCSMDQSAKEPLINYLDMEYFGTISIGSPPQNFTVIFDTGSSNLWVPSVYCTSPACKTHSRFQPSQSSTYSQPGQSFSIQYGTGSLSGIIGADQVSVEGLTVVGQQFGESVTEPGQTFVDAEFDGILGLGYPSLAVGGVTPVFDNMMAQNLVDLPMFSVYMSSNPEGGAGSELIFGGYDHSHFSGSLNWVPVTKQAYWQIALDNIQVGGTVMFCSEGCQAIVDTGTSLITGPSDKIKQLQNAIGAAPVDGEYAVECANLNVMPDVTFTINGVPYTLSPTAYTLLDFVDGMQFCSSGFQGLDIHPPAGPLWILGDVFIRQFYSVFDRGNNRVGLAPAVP

Cathepsin D = Cathepsin D (Homo sapiens, UniProt P07339); assay: Inhibition of cathepsin D by fluorescence assay
Nucleic Acid = assay: Ratio of drug level in CF1 mouse brain to IC50 for inhibition of BACE1-mediated Abeta40/Abeta42 production in CHO 2B7 cells expressing wild type APP695; assay type: cell-based
Procedure, shortened: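 CF-1 mice (8 weeks, 25−35 g) received 30 mg/kg i.p. in 5% DMSO/15% Solutol HS 15/10% EtOH/65% water and were killed 3 h post-dose. Cerebellum and cortex were homogenized in acetonitrile (1:10 w:v) with internal standard and quantified by HPLC-MS (MRM, negative ion). The cellular reference was CHO 2B7 (APP695 wt): 16 h treatment, 1% DMSO, secreted Aβ40/Aβ42 sandwich ELISA.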

Brain = assay: Drug concentration in CF1 mouse brain at 30 mg/kg, ip measured 3 hrs post dose by HPLC-MS method relative to compound plasma concentration; assay type: ADME, organism-based; set-up: dose 30 mg/kg, route intraperitoneal
Procedure, shortened: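 CF-1 mice, 8 weeks old, 25−35 g, given 30 mg/kg i.p. in 5% DMSO/15% Solutol HS 15/10% EtOH/65% water; killed 3 h post-dose. Cerebellum and cortex homogenized in acetonitrile (1:10 w:v) containing internal standard, then re-extracted. Plasma was taken by cardiac puncture into K-EDTA. Levels were measured by HPLC-MS (MRM, negative ionization) and interpolated from a calibration curve.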

Mus musculus = assay: Reduction in […] in CF1 mouse at 30 mg/kg, ip measured 3 hrs post dose by sandwich ELISA; assay type: functional, organism-based; set-up: dose 30 mg/kg
[1] = Drug metabolism in human H4 cells lysates assessed as ester hydrolysis mediated formation of metabolites by HPLC-MS method; assay type: ADME, cell-based, Lysate
Procedure, shortened: (§1)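 H4 whole-cell lysate was diluted to 1 mg/mL protein in 0.1 M phosphate buffer, pH 7.4. Parent and acid hydrolysis product were extracted with EtOAc with internal standard. Quantitation was by HPLC-MS MRM against a calibration curve; n = 2.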

Serum [2] = assay: Drug metabolism in mouse serum assessed as ester hydrolysis mediated formation of metabolites by HPLC-MS method; assay type: ADME, cell-free
Procedure, shortened: (§2)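 Compound (10 μL of 25 μg/mL) was incubated with 100 μL mouse serum at 37 °C for 0, 1, 2, 4, 8, 12 and 24 h. The reaction was quenched with EtOAc plus internal standard, shaken 5 min, centrifuged at 16000g, and the organic layer dried and taken up in MeOH. Parent and ester-hydrolysis acid were quantified by HPLC-MS MRM interpolation; n = 2.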

[3] = Permeability at 10 uM at pH 7.4 by PAMPA method; assay type: ADME; conditions: read-out: permeability
Procedure, shortened: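 Filters were coated with BBB-1 lipid, with brain sink buffer in the acceptor. Plates were incubated 4 h at room temperature, humidified. Absorbance was read at 250−350 nm and Pe calculated. Triplicate; mean ± SD.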

[4] = Permeability at 10 uM at pH 5.0 by PAMPA method; assay type: ADME; conditions: read-out: permeability
[5] = Stability in human H4 cells lysates by HPLC-MS method; assay type: ADME, cell-based, Lysate; procedure, shortened: as §1
Serum [6] = assay: Stability in mouse serum by HPLC-MS method; assay type: ADME, cell-free; procedure, shortened: as §2
[7] = biological target: Gamma-secretase (Homo sapiens) (UniProt Q96BI3+Q9NZ42+Q8WW43+P49768+Q92542+P49810); assay: Inhibition of gamma secretase expressed in human H4 cells expressing BRI-C99 fusion protein assessed as C99 fragment accumulation fragment at 10 uM incubated for 16 hrs in by immunoblot; assay type: cell-based
Procedure, shortened: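 H4 cells overexpressing Bri-C99 (400000/well) were kept in Opti-MEM with 1% serum and treated 16 h with test compound (10 μM), LY411575 (100 nM) or BACE1 inhibitor IV (1 μM). Cells were lysed in TBS/1% Triton X-100 and run on a 12% bis-tris gel. Blots were probed with CT-20 antibody for furin-generated C99 and read on an infrared imager.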

H4 = assay: Inhibition of Alpha secretase expressed in human H4 cells assessed as reduction in C83 levels at 10 uM incubated for 16 hrs by immunoblot; assay type: cell-based
Procedure, shortened: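 H4 cells (3 × 10⁵/well) adhered 4−6 h in DMEM/10% FCS at 37 °C, then were switched to serum-free Ultraculture containing compound at 10 μM final for 16 h. Cells were lysed in NP40/deoxycholate buffer, and protein was equalized by BCA. Lysates were run on 10−20% tricine gels and immunoblotted with antibody to the APP C-terminal 20 residues (1:2000); C99 and C83 were imaged on an infrared system.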

Beta-secretase 1 [8] = biological target: T2, Beta-secretase 1 (Homo sapiens, UniProt P56817); assay: Inhibition of BACE1 expressed in human H4 cells assessed as reduction in CTF levels at 10 uM incubated for 16 hrs by immunoblot; assay type: cell-based
Beta-secretase 1 [9] = biological target: T2, Beta-secretase 1; assay: Inhibition of BACE1 by fluorescence assay
Beta-secretase 1 [10] = biological target: T2, Beta-secretase 1; assay: Inhibition of BACE1 expressed in CHO 2B7 cells expressing wild type APP695 assessed as reduction in Abeta40/Abeta42 levels incubated for 16 hrs by sandwich ELISA; assay type: cell-based
Beta-secretase 1 [11] = biological target: T2, Beta-secretase 1; conditions: H4, at 10 µM

Cathepsin D, sequence (P07339 65-162 limits assumed): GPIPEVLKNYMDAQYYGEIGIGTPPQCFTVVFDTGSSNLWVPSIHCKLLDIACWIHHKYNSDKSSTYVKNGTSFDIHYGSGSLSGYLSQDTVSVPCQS
Cathepsin D, sequence (P07339 169-412 limits assumed): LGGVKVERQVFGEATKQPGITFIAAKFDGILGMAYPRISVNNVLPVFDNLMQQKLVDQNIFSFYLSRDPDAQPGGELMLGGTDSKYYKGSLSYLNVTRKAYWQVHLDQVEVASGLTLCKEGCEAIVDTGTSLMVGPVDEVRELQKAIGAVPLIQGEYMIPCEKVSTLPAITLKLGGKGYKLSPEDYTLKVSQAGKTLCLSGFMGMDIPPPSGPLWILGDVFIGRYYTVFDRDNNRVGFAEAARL
T2 sequence (P56817 whole entry): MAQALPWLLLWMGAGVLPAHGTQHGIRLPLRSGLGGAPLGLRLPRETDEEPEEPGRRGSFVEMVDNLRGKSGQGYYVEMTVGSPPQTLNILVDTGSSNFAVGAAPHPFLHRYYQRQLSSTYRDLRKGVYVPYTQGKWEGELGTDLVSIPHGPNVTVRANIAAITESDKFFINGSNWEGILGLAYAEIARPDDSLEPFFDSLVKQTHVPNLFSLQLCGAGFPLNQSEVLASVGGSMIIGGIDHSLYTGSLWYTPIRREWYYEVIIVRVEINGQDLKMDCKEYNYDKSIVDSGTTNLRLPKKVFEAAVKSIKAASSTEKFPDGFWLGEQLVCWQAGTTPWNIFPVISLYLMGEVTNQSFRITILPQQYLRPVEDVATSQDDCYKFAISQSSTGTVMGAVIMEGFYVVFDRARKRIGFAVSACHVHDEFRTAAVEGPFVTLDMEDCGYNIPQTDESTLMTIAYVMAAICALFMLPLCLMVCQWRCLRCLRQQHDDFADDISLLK

IC50 (Cathepsin E): 1.92 nM | IC50 (Cathepsin D): 0.126 nM
SMILES: COC(=O)[C@@H]1CCCN1C(=O)[C@@H](Cc1ccccc1)N(C)C(=O)[C@H](C)NC(=O)[C@H](CC(C)C)NC(=O)C[C@H](O)[C@H](Cc1ccccc1)NC(=O)[C@H](CCC(N)=O)N(C)C(=O)[C@@H](NC(=O)OC(C)(C)C)C(C)C

IC50 (Cathepsin E): 66 nM
SMILES: COC(=O)[C@@H]1CCCN1C(=O)[C@@H](Cc1ccccc1)N(C)C(=O)[C@H](C)NC(=O)[C@H](CC(C)C)NC(=O)C[C@H](O)[C@H](Cc1ccccc1)NC(=O)[C@H](CCC(N)=O)N(C)C(=O)[C@@H](NC(=O)[C@H](C)O)C(C)C [listing 1 of 2 here]

IC50 (Cathepsin E): 37.5 nM
SMILES: COC(=O)[C@@H]1CCCN1C(=O)[C@@H](Cc1ccccc1)N(C)C(=O)[C@H](C)NC(=O)[C@H](CC(C)C)NC(=O)C[C@H](O)[C@H](Cc1ccccc1)NC(=O)[C@H](CCC(N)=O)N(C)C(=O)[C@@H](NC(=O)[C@H](C)O)C(C)C [TASIAMIDE B]

Drug uptake (Brain): 2.5% | Drug metabolism [1]: Active | Drug metabolism (Serum [2]): Active | Papp at 10 µM [3]: 8.58 ×10⁻⁶ cm/s | Papp at 10 µM [4]: 10.7 ×10⁻⁶ cm/s | Stability [5]: Stable | Stability (Serum [6]): Stable | inhibition [7]: inactive | inhibition (Beta-secretase 1 [8]): Active | IC50 (Cathepsin E): 210 nM | IC50 (Cathepsin D): 11.3 nM | IC50 (Beta-secretase 1 [9]): 128 nM | IC50 (Beta-secretase 1 [10]): 100 nM | inhibition (Beta-secretase 1 [11]): Active
SMILES: COC(=O)[C@@H]1CCCN1C(=O)[C@@H](Cc1ccccc1)N(C)C(=O)[C@H](C)NC(=O)[C@H](CC(C)C)NC(=O)C[C@H](O)[C@H](Cc1ccccc1)NC(=O)c1cc(NS(C)(=O)=O)cc(C(=O)N[C@H](C)c2ccccc2)c1
Ratio (Nucleic Acid): 3 | Activity (Mus musculus): inactive | inhibition (H4): inactive

IC50 (Cathepsin E): 4950 nM | IC50 (Cathepsin D): 71.7 nM
SMILES: COC(=O)[C@@H]1CCCN1C(=O)[C@@H](Cc1ccccc1)N(C)C(=O)[C@H](C)NC(=O)[C@H](CC(C)C)NC(=O)C[C@H](O)[C@H](Cc1ccccc1)NC(C)=O

IC50 (Cathepsin E): 20.8 nM | IC50 (Cathepsin D): 54.1 nM | IC50 (Beta-secretase 1 [9]): 73 nM | inhibition (Beta-secretase 1 [11]): Active
SMILES: CC(C)C[C@H](NC(=O)C[C@H](O)[C@H](Cc1ccccc1)NC(=O)[C@H](CCC(N)=O)N(C)C(=O)[C@@H](NC(=O)[C@H](C)O)C(C)C)C(=O)N[C@@H](C)C(=O)N(C)[C@H](Cc1ccccc1)C(=O)O (H-[Lac]V[NMeQ][Ahppa(3S,4S)]LA[dNMeF]-OH)

Drug uptake (Brain): 5.8% | Drug metabolism [1]: Active | Drug metabolism (Serum [2]): Active | Stability [5]: Stable | Stability (Serum [6]): Stable | inhibition [7]: inactive | inhibition (Beta-secretase 1 [8]): Active | IC50 (Cathepsin E): 36.4 nM | IC50 (Cathepsin D): 5.84 nM | IC50 (Beta-secretase 1 [10]): 10 nM | inhibition (Beta-secretase 1 [11]): Active
SMILES: COC(=O)[C@@H]1CCCN1C(=O)[C@@H](Cc1ccccc1)N(C)C(=O)[C@H](C)NC(=O)[C@H](CC(C)C)NC(=O)C[C@H](O)[C@H](Cc1ccccc1)NC(=O)c1cc(C(=O)N[C@H](C)c2ccccc2)cc(N(C)S(C)(=O)=O)c1
Ratio (Nucleic Acid): 20 | Activity (Mus musculus): Active | inhibition (H4): inactive

IC50 (Cathepsin E): 1710 nM
SMILES: COC(=O)[C@@H]1CCCN1C(=O)[C@H](Cc1ccccc1)N(C)C(=O)[C@@H](C)NC(=O)[C@H](CC(C)C)NC(=O)C[C@H](O)[C@H](Cc1ccccc1)NC(=O)[C@H](CCC(N)=O)N(C)C(=O)[C@@H](NC(=O)[C@H](C)O)C(C)C

inhibition [7]: inactive
SMILES: COC(=O)[C@@H]1CCCN1C(=O)[C@@H](Cc1ccccc1)N(C)C(=O)[C@H](C)NC(=O)[C@H](CC(C)C)NC(=O)C[C@H](O)[C@H](Cc1ccccc1)NC(=O)[C@H](CCC(N)=O)N(C)C(=O)[C@@H](NC(=O)[C@H](C)O)C(C)C [listing 2 of 2 here]
